HKDC1 act = activators of human hexokinase HKDC1; Q2TB90; recombinant HKDC1, G6PDH/diaphorase resazurin fluorescence; hits give low values; activity change, negative = activation, % at 20 µM; hit rate 0.056% among 340,000; AID 493187;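 active = activation of 40% or more at 20 µM, a change of -40% or lower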
Target sequence (Q2TB90 whole entry, looked up): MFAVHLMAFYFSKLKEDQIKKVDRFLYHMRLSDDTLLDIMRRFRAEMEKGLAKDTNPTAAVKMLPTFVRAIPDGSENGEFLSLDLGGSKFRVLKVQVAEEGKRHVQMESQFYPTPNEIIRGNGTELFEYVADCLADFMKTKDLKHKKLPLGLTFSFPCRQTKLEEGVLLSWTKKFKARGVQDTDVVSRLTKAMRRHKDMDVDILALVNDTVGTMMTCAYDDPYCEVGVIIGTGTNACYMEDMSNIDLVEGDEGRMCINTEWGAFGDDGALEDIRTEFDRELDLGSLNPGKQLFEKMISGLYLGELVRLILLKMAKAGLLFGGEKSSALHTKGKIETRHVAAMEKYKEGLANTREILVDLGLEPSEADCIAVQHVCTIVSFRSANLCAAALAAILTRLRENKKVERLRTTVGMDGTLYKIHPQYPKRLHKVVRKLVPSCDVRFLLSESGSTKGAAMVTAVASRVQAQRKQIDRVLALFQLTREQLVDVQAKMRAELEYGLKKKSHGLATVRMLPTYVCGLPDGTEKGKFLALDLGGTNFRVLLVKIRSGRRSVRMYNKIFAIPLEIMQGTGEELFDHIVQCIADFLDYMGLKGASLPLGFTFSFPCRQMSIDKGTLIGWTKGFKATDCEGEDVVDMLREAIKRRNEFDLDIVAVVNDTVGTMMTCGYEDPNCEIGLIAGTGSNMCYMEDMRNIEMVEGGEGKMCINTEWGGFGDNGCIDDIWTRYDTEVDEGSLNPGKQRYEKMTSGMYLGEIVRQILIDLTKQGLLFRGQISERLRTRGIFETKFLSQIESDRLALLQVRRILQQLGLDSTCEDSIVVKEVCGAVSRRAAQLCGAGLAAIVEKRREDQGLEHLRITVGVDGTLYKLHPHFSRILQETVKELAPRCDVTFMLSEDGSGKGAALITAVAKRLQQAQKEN
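system = in-house human HKDC1 enzyme, G6PDH and diaphorase coupling enzymes | amount = HKDC1 5 µg/mL | measured by = resorufin fluorescence from 100 µM resazurin, NADP 1 mM, Ex 525/Em 613 nm | times = enzyme reaction 90 min, room temperature, in dark | doses = single compound dose of 20 µM, 1% DMSO final | medium = Tris/MgCl2 buffer, pH 8.0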
Active calls of the source: *. A selection follows.

SMILES	HKDC1 act
CC(=O)Nc1ccc(C2=NNC(=Nc3ccc(S(=O)(=O)N4CCOCC4)cc3)SC2)cc1	-339*
O=C(OCn1ncc(Cl)c(Cl)c1=O)c1ccc(C(F)(F)F)cc1	46
O=C1C=C(Nc2ccccc2C(=O)O)c2ccccc2C1=O	46
O=c1[nH]c(=O)c2nc3c4ccccc4c4ccccc4c3nc2[nH]1	37
N=C1/C(=C\c2coc3ccccc3c2=O)C(=O)N=C2SC(c3ccncc3)=NN12	45
CC(C)c1ccc(S(=O)(=O)/N=C2/C=C(Sc3ncn[nH]3)C(=O)c3ccccc32)cc1	64
Cc1ccc(C)c(-n2c3nc(=O)[nH]c(=O)c-3cc3cc([N+](=O)[O-])ccc32)c1	47
Cc1ccc(-n2c3nc(=O)[nH]c(=O)c-3cc3cc([N+](=O)[O-])ccc32)cc1C	61
CCN1C/C(=C\c2cccc([N+](=O)[O-])c2)C(=O)/C(=C/c2cccc([N+](=O)[O-])c2)C1	43
COc1ccc(C2=CC3=C(Br)C(=O)C(C)(OC(=O)c4cccs4)C(=O)C3=CO2)cc1 (stereo not drawn)	50
COc1ccc([C@@H]2C[C@H](c3ccccc3)Oc3cc(OC)c(OC)c(OC)c32)cc1	37
CC(=O)C1=C(c2ccccc2)N(C(C)=O)n2c(C)nnc2S1	-315*
O=C(CSc1n[nH]c(-c2ccccc2)n1)Nc1ncc(Br)cc1Br	48
Cc1cccc(NC2=C/C(=N/S(=O)(=O)c3cccs3)c3ccccc3C2=O)c1	53
O=S(=O)(c1ccc(N=C2NN=C(c3cc(F)ccc3F)CS2)cc1)N1CCOCC1	-308*
COC1=CC(=O)c2c(ccc3ncnc(N)c23)C1=O	87
O=C1C=C(NCc2ccccc2)c2ccccc2C1=O	80
O=C(Sc1nnc(-c2ccccc2)o1)N1c2ccccc2Sc2ccccc21	37
COc1ccc(Oc2cc(C)nc(Cl)n2)nn1	-78*
COCC(=O)OC1CCn2c1nc1c2C(=O)C(C)=C(NC(C)=O)C1=O (stereo not drawn)	68
Cc1ccc(N=Nc2ccc(O)c3ncccc23)cc1C	-43*
CCn1c2ccccc2c2nc3cc(S(=O)(=O)N4CCOCC4)ccc3nc21	-61*
O=C(O)[C@@H](c1ccccc1)N1Cc2ccccc2C1=O	52
COc1ccc(-c2cc(C(=O)NNC(=S)NC(=O)c3c(-c4ccccc4)noc3C)[nH]n2)cc1	-46*
O=C(C#Cc1ccccc1)c1cccc([N+](=O)[O-])c1	37
SMILES	HKDC1 act
CC(=O)NC1C(=O)N(CCN2CCOCC2)c2ccc(F)cc21 (stereo not drawn)	79
O=C(/C=C/c1ccc(Br)o1)OCc1nc2ccsc2c(=O)[nH]1	58
Cc1cc2cc(CN(Cc3cccs3)S(=O)(=O)c3ccc4c(c3)OCCO4)c(=O)[nH]c2cc1C	-47*
COc1ccc(-c2csc(Nc3ccc(S(N)(=O)=O)cc3)n2)cc1	-42*
O=C(O)c1cc(O)c2c(c1)[C@H]([C@H]1c3cc(C(=O)O)cc(O)c3C(=O)c3c(O[C@@H]4O[C@H](CO)[C@@H](O)[C@H](O)[C@H]4O)cccc31)c1cccc(OC3O[C@H](CO)[C@@H](O)[C@H](O)[C@H]3O)c1C2=O (stereo partly drawn)	87
Oc1ccc2ccccc2c1C=Nc1ccccc1Br	38
COc1cc(N(C)C)ccc1C=c1c2ccccc2n2c1cc(-c1ccccc1)[n+]2C	41
CC(=NNC(=S)N1CC2CCC(CC2)C1)c1cnccn1	-47*
COc1ccc(N(CCCN2C(=O)c3cccc4cccc(c34)C2=O)C(=O)c2cccnc2)cc1	36
CC1CCc2c(c3ccccc3n2C(=O)CCl)C1 (stereo not drawn)	46
O=C(O)CSc1cc(NS(=O)(=O)c2ccc(Br)cc2)c2ccccc2c1O	59
CCC(Sc1nc(C)cc(C)n1)C(=O)NC1=NN=C(c2ccc(C)cc2)CS1 (stereo not drawn)	-149*
CC(NC(=O)c1sc2cc([N+](=O)[O-])ccc2c1Cl)C(C)(C)C (stereo not drawn)	-76*
O=C(Nc1ccc(Nc2ccncc2)cc1)c1ccc(Nc2ccnc3ccc([N+](=O)[O-])cc23)cc1	44
COc1ccccc1Nc1ccc2c(O)cc(S(=O)(=O)O)cc2c1	38
O=C(Nc1ccc(N2CCCC2)cc1)c1cccc(-c2cc3ccccc3oc2=O)c1	-40*
CCNc1ccc(Br)cc(C(=O)/C=C/c2c(Cl)cccc2Cl)c1=O	37
O=C(CCl)N1c2ccccc2Sc2c1ccc1ccccc21	44
COc1cc(/C=C2\SC(=O)N(c3ccc(Cl)cc3)C2=O)cc([N+](=O)[O-])c1O	44
O=S(=O)(CCSc1nc2ccccc2s1)c1nc2ccccc2s1	39
COC1=CC(=O)C=C(OC)C1=O	66
Oc1ccc(/C=N/NC(=S)Nc2cccnc2)c(O)c1	-40*
O=C1/C(=C\c2ccc(-c3ccccc3[N+](=O)[O-])o2)C(c2ccccc2)=NN1c1ccccc1	42
CC(=O)c1ccc(NC(=O)c2ccc3nc(-c4ccco4)c(-c4ccco4)nc3c2)cc1	41
Cc1cccc(/C=C/C(=O)c2ccc([N+](=O)[O-])o2)c1	50
SMILES	HKDC1 act
Cc1cc(C)n(-c2ccc(NC(=O)C3CCN(Cc4cc(C)c(C)o4)CC3)cc2)n1	41
CC(=O)N1c2ccc(Cl)cc2C2C=CCC2C1c1cccc2ccccc12 (stereo not drawn)	42
O=C1C=C(N2CCOCC2)c2ccccc2C1=O	77
CN(C)c1ccc(C=c2c3cc(O)ccc3n3c2cc(-c2ccccc2)[n+]3C)cc1	56
Cc1ccc(S(=O)(=O)Nc2ccc(O)c3ccccc23)c(C)c1	52
S=C(NN=C(c1ccccc1)c1ccccn1)N(Cc1ccccn1)Cc1ccccn1	-46*
CCCc1nc2c(c(=O)c3ccccc3n2C)c(=O)n1-c1ccc(F)cc1	51
O=C(Nc1ccc(Cl)c(Cl)c1)Nc1nnc(-c2ccncc2)s1	41
O=C1NC(=S)N/C1=C/c1cc2c(cc1[N+](=O)[O-])OCO2	-67*
CCOC(=O)c1sc(NC(=O)CSc2nnc(Cc3ccccc3)o2)c(C#N)c1C	-40*
Cc1ccc(Sc2ccc(/C=C3/C(=O)NN(c4ccccc4)C3=O)o2)cc1	35
CC(C)C(=O)N(c1cc2sc(=O)oc2c2ccccc12)S(=O)(=O)c1cccs1	45
CCCCC(CC)CN=C(N)NC(N)=NCCCCCCN=C(N)NC(N)=NCC(CC)CCCC (stereo not drawn)	42
Cc1cc2cc(CCNC(=O)c3ccc(S(=O)(=O)N4CCCC4)cc3)c(=O)[nH]c2cc1C	41
CC(C)C(C(=O)O)N1C(=O)/C(=C/C=C/c2ccco2)SC1=S (stereo not drawn)	51
CC1C/C(=C/c2ccncc2)C(=O)/C(=C/c2ccncc2)C1 (stereo not drawn)	43
Cn1cnc([N+](=O)[O-])c1Sc1ccc(Br)cc1	-58*
O=[N+]([O-])c1ccc(NN=Cc2ccc(O)cc2O)nc1	37
CCCCN(CCCC)C(=S)N/N=C/c1c(C)[nH]n(-c2ccccc2)c1=O	-41*
Cc1ccc2c(c1C)-c1c(ccc(C)c1C)C(=O)C2=O	38
CCCc1nc2oc3c(OC)ncnc3c2c2c1COC(C)(C)C2	37
O=C(C1=C(O)C(=O)N(c2nc3ccc(Cl)cc3s2)C1c1ccco1)c1ccco1 (stereo not drawn)	36
O=C(N/N=C/c1ccc[nH]1)c1sc2ccccc2c1Cl	-42*
CCc1ccc(S(=O)(=O)Nc2cc(SCC(=O)O)c(O)c3ccccc23)cc1	54
Cc1cc(C(=O)CCl)c(C)n1CCc1ccc(Cl)cc1	39
COc1ccc2c(c1)/C(=C\c1cccc(/C=C3/C(=O)Nc4ccc(OC)cc43)n1)C(=O)N2	37
CCc1ccc(S(=O)(=O)NCCc2cn3ccccc3n2)s1	39
